# Results of several laboratories.
# Protocols differ between the studies behind these lines.
# Target: Serine/threonine-protein kinase PAK 6 (PAK6, Homo sapiens, UniProt Q9NQU5)
SMILES,assay,setting,remaining binding [%]
Cc1cnc(Nc2ccc(C(=O)N3CCC(N4CCCC4)CC3)cc2)nc1-c1cc2ccccc2s1,"binding, competition with immobilised ligand",1 µM,63
COc1cnc(Nc2cccc(S(N)(=O)=O)c2)nc1N1CCN(c2ccccc2)CC1,"binding, competition with immobilised ligand",1 µM,100
CN(C(=O)c1ccccc1)c1cc(N(C)c2ccc3c(c2)CCc2ccc(C(=O)NCCN4CCOCC4)cc2C3=O)ccc1F,"cell-free assay, competition with immobilised ligand",1 µM,100
CN(C)c1ncc(F)c(-c2cnn3ncccc23)n1,binding,1 µM,100
O=C(NC[C@@H]1[C@H]2CN(C(=O)OCc3cc(C(F)(F)F)cc(C(F)(F)F)c3)C[C@@H]12)c1ccc2[nH]nnc2c1,"cell-free assay, competition with immobilised ligand",1 µM,93
FC(F)(F)Oc1cccc(-c2cnc3ccc(-c4ccncc4)nn23)c1,"cell-free assay, competition with immobilised ligand",5 µM,53
Cc1noc([C@H]2C[C@@H](c3ccc(C(F)(F)F)cc3)CN(C(=O)N3CCS(=O)(=O)C3)C2)n1,"cell-free assay, competition with immobilised ligand",1 µM,100
CN(C)c1nccc(-c2cnc3ncccn23)n1,binding,1 µM,98
CCCCN(CCCC)C(=O)CN1C[C@@H](c2cc(OC)c3c(c2)OCO3)[C@H](C(=O)O)[C@H]1CC(C)(C)CCC,"cell-free assay, competition with immobilised ligand",1 µM,100
CN(CCCC(F)(F)F)c1nccc(-c2cnn3ncccc23)n1,binding,1 µM,100
CC1=C(C#N)[C@@H](c2ccc3[nH]nc(C)c3c2)C(C#N)=C(c2ccc(Cl)cc2)N1,"cell-free assay, competition with immobilised ligand",1 µM,100
CN(c1nccc(-c2cnn3ncccc23)n1)C1CC1,binding,1 µM,100
O=C(NCC1CCOCC1)c1n[nH]cc1NC(=O)c1c(F)cccc1F,"binding, competition with immobilised ligand",1 µM,86
C[C@H](c1ccnc(Nc2nc3ccc(-c4cc(N(C)C)ncn4)cc3[nH]2)c1)N1CCN(C(=O)CC(F)(F)F)CC1,"cell-free assay, competition with immobilised ligand",0.1 µM,100
Nc1ncc2c(n1)-c1c([nH]c3ccc(C#CC4CC4)cc13)CCCC2,"binding, competition with immobilised ligand",1 µM,94
c1cncc(-c2cccc(Nc3nccc(NC4CCCCC4)n3)c2)c1,"binding, competition with immobilised ligand",10 µM,60
O=C(c1ccc(Nc2ncc(Cl)c(-c3cc4ccccc4s3)n2)cc1)N1CCC(N2CCCC2)CC1,"binding, competition with immobilised ligand",1 µM,62
C[C@@H]1CCN(c2nccc(-c3cnn4ncccc34)n2)C1,binding,1 µM,87
CNC(=O)[C@@H]1CC[C@@H](n2c(-c3ccc4cnccc4c3)nc3ccc(C(=O)NCc4cccc(C(N)=O)c4)cc32)C1,"binding, competition with immobilised ligand",1 µM,100
COc1ccnn2ncc(-c3ccnc(N(C)C)n3)c12,binding,1 µM,97
O=C(c1ccc(Nc2nccc(-c3cc4ccccc4s3)n2)cc1)N1CCC(N2CCCC2)CC1,"binding, competition with immobilised ligand",1 µM,100
